From ChEMBL document CHEMBL1221267, “Synthesis, in vitro and in vivo evaluation of 3-arylisoquinolinamines as potent antitumor agents” (Bioorg Med Chem Lett, 2010)

Tests used:
[1] = test system: HCT-116; assay: Antitumor activity against human HCT116 by sulforhodamine B assay; type: functional, cell-based
In short: (§1)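 Human tumour lines from ATCC; growth inhibition by sulforhodamine B staining, absorbance read at 530 nm; IC50 taken as the drug concentration inhibiting cell growth by 50%, calculated by curve fitting.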

[2] = test system: OVCAR-3; assay: Antitumor activity against human OVCAR-3 by sulforhodamine B assay; type: functional, cell-based; in short: as §1
[3] = test system: HCT-15; assay: Antitumor activity against paclitaxel-resistant human HCT15 cells xenografted in BALB/c mouse assessed as tumor growth inhibition at 10 mg/kg, ip qd thrice a week from day 10 to day 29; type: functional; settings: HCT-15, ip, route intraperitoneal
In short: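 Female athymic BALB/c nu/nu mice, six weeks old, received 1 × 10^6 paclitaxel-resistant HCT-15 cells in 0.2 ml RPMI subcutaneously in the right flank. Once tumors were in range, mice were assigned to groups. Dosing was 10 mg/kg/day ip in 5% Cremophor plus 5% ethanol in PBS, three times weekly, days 10–29. Tumor diameters were measured by caliper every 3–5 days. Body weight was monitored.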

[4] = test system: HCT-15; assay: Cell cycle arrest in human HCT15 cells assessed as accumulation at sub-G1 phase at 10 nM after 48 hrs using propidium iodide staining by flow cytometry; type: functional
In short: (§2)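 HCT-15 cells plated at about 10^6 per 100-mm dish, grown 24 h, then given fresh medium with compound. Harvested by trypsinization at 24 h and 48 h, fixed in 70% ethanol, stained with 0.2% NP-40, RNase A (30 µg/ml) and propidium iodide (50 µg/ml) in phosphate–citrate buffer pH 7.2. DNA content by flow cytometry, at least 20,000 cells per analysis.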

[5] = test system: SK-MEL-28; assay: Antitumor activity against human SK-MEL-28 by sulforhodamine B assay; type: functional, cell-based; in short: as §1
[6] = test system: HCT-15; assay: Cell cycle arrest in human HCT15 cells assessed as accumulation at G2/M phase at 1 nM after 48 hrs using propidium iodide staining by flow cytometry; type: functional; in short: as §2
[7] = test system: HCT-15; assay: Antitumor activity against human paclitaxel-resistant HCT15 by sulforhodamine B assay; type: functional, cell-based; in short: as §1
[8] = test system: HCT-15; assay: Cell cycle arrest in human HCT15 cells assessed as accumulation at G2/M phase at 10 nM after 48 hrs using propidium iodide staining by flow cytometry; type: functional; in short: as §2
[9] = test system: HCT-15; assay: Cell cycle arrest in human HCT15 cells assessed as accumulation at G0/G1 phase at 1 nM after 24 hrs using propidium iodide staining by flow cytometry; type: functional; in short: as §2
[10] = test system: HCT-15; assay: Cell cycle arrest in human HCT15 cells assessed as accumulation at G2/M phase at 10 nM after 24 hrs using propidium iodide staining by flow cytometry; type: functional; in short: as §2
[11] = test system: HCT-15; assay: Cell cycle arrest in human HCT15 cells assessed as accumulation at sub-G1 phase at 1 nM after 24 hrs using propidium iodide staining by flow cytometry; type: functional; in short: as §2
[12] = test system: HCT-15; assay: Cell cycle arrest in human HCT15 cells assessed as accumulation at S phase at 1 nM after 24 hrs using propidium iodide staining by flow cytometry; type: functional; in short: as §2
[13] = test system: HCT-15; assay: Cell cycle arrest in human HCT15 cells assessed as accumulation at G2/M phase at 1 nM after 24 hrs using propidium iodide staining by flow cytometry; type: functional; in short: as §2
[14] = test system: Mus musculus; assay: Toxicity in BALB/c mouse assessed as change in body weight at 10 mg/kg, ip qd thrice a week from day 10 to day 29; type: organism-based; design: dose 10 mg/kg, route intraperitoneal; settings: in vivo
In short: (§3)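 Female athymic BALB/c nu/nu mice, six weeks old, carrying subcutaneous right-flank HCT-15 xenografts (1×10^6 cells in 0.2 ml RPMI). Dosed 10 mg/kg/day ip three times weekly, days 10–29, in 5% Cremophor/5% ethanol in PBS; vehicle-only controls. Body weight monitored alongside caliper tumour measurements every 3–5 days.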

[15] = test system: HCT-15; assay: Cell cycle arrest in human HCT15 cells assessed as accumulation at sub-G1 phase at 1 nM after 48 hrs using propidium iodide staining by flow cytometry; type: functional; in short: as §2
[16] = test system: HCT-15; assay: Cell cycle arrest in human HCT15 cells assessed as accumulation at S phase at 10 nM after 24 hrs using propidium iodide staining by flow cytometry; type: functional; in short: as §2
[17] = test system: Mus musculus; assay: Toxicity in BALB/c mouse at 10 mg/kg, ip qd thrice a week from day 10 to day 29; type: organism-based; design: dose 10 mg/kg, route intraperitoneal; settings: in vivo; in short: as §3
[18] = test system: HCT-15; assay: Cell cycle arrest in human HCT15 cells assessed as accumulation at G0/G1 phase at 1 nM after 48 hrs using propidium iodide staining by flow cytometry; type: functional; in short: as §2
[19] = test system: CAKI-1; assay: Antitumor activity against human Caki1 by sulforhodamine B assay; type: functional, cell-based; in short: as §1
[20] = test system: HCT-116; assay: Resistant index, ratio of IC50 for paclitacel-resistant human HCT15 cells to IC50 for human HCT116 cells; type: functional
In short: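 Index computed as IC50 in HCT-15 divided by IC50 in HCT 116, both from sulforhodamine B growth inhibition with absorbance at 530 nm.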

[21] = test system: HCT-15; assay: Cell cycle arrest in human HCT15 cells assessed as accumulation at S phase at 10 nM after 48 hrs using propidium iodide staining by flow cytometry; type: functional; in short: as §2
[22] = test system: HCT-15; assay: Cell cycle arrest in human HCT15 cells assessed as accumulation at sub-G1 phase at 10 nM after 24 hrs using propidium iodide staining by flow cytometry; type: functional; in short: as §2
[23] = test system: PANC-1; assay: Antitumor activity against human PANC1 by sulforhodamine B assay; type: functional, cell-based; in short: as §1
[24] = test system: PC-3; assay: Antitumor activity against human PC3 by sulforhodamine B assay; type: functional, cell-based; in short: as §1
[25] = test system: HCT-15; assay: Cell cycle arrest in human HCT15 cells assessed as accumulation at G0/G1 phase at 10 nM after 24 hrs using propidium iodide staining by flow cytometry; type: functional; in short: as §2
[26] = test system: SNB-19; assay: Antitumor activity against human SNB19 by sulforhodamine B assay; type: functional, cell-based; in short: as §1
[27] = test system: HCT-15; assay: Cell cycle arrest in human HCT15 cells assessed as accumulation at G0/G1 phase at 10 nM after 48 hrs using propidium iodide staining by flow cytometry; type: functional; in short: as §2
[28] = test system: MDA-MB-231; assay: Antitumor activity against human MDA-MB-231 by sulforhodamine B assay; type: functional, cell-based; in short: as §1

Q: For COc1cccc(-c2cc3ccc(N(C)C)cc3c(N)n2)c1.Cl, which IC50 [1] is on record?
A: Its IC50 is 17 nM.

Q: And the IC50 [2]?
A: The IC50 was 14 nM.

Q: And the inhibition in vivo at 10 mg/kg [3]?
A: Its inhibition in vivo at 10 mg/kg is 69.2%.

Q: What about the Activity [4] of the same compound?
A: The Activity was 24.76%.

Q: And the IC50 [5]?
A: The IC50 was 32 nM.

Q: What about the Activity [6] of the same compound?
A: The Activity was 17.2%.

Q: And the IC50 [7]?
A: The IC50 was 15 nM.

Q: And the Activity [8]?
A: The Activity was 12.74%.

Q: What about the Activity [9] of the same compound?
A: Its Activity is 50.78%.

Q: What about the Activity [10] of the same compound?
A: Its Activity is 16.21%.

Q: And the Activity [11]?
A: Its Activity is 0.9%.

Q: And the Activity [12]?
A: The Activity was 29.02%.

Q: And the Activity [13]?
A: The Activity was 20.2%.

Q: What about the Activity [14] of the same compound?
A: The Activity was “Non-toxic”.

Q: And the Activity [15]?
A: The Activity was 3.78%.

Q: What about the Activity [16] of the same compound?
A: Its Activity is 21.28%.

Q: What about the Activity [17] of the same compound?
A: Its Activity is “Non-toxic”.

Q: What about the Activity [18] of the same compound?
A: The Activity was 59.52%.

Q: What about the IC50 [19] of the same compound?
A: The IC50 was 22 nM.

Q: And the “Ratio IC50” value [20]?
A: Its value is 0.88.

Q: And the Activity [21]?
A: The Activity was 18.59%.

Q: And the Activity [22]?
A: Its Activity is 19.6%.

Q: What about the IC50 [23] of the same compound?
A: The IC50 was 19 nM.

Q: And the IC50 [24]?
A: Its IC50 is 19 nM.

Q: And the Activity [25]?
A: The Activity was 62.51%.

Q: And the IC50 [26]?
A: Its IC50 is 32 nM.

Q: And the Activity [27]?
A: The Activity was 68.67%.

Q: What about the IC50 [28] of the same compound?
A: The IC50 was 21 nM.
